Experimental data reported in ChEMBL document CHEMBL2176985 (J Med Chem, 2012).
Calls of active or inactive are those of the source. The rule behind the calls is not given here.

Tests used:
[1] = target: T1, Neuronal acetylcholine receptor; alpha3/beta4 (Homo sapiens, UniProt P30926+P32297); test: Agonist activity at human alpha3beta4 nAChR expressed in human SH-SY5Y cells assessed as stimulation of 86Rb+ efflux preincubated for 10 mins by liquid scintillation counting; assay type: functional, cell-based
[2] = tested on: Neuronal acetylcholine receptor alpha2/beta4 (Rattus norvegicus); test: Displacement of [3H]Epibatidine from rat alpha2beta4 nAChR at 10 uM
[3] = target: Neuronal acetylcholine receptor; alpha4/beta4 (Rattus norvegicus) (UniProt P09483+P12392); test: Displacement of [3H]Epibatidine from rat alpha4beta4 nAChR at 10 uM; assay type: protein-complex assay
[4] = target: Neuronal acetylcholine receptor; alpha3/beta4 (Rattus norvegicus) (UniProt P04757+P12392); test: Displacement of [3H]Epibatidine from rat alpha3beta4 nAChR at 10 uM; assay type: protein-complex assay
[5] = target: Neuronal acetylcholine receptor; alpha3/beta2 (Rattus norvegicus, UniProt P04757+P12390); test: Displacement of [3H]Epibatidine from rat alpha3beta2 nAChR; assay type: protein-complex assay
[6] = target: T2, Acetylcholine receptor; alpha1/beta1/delta/gamma (Homo sapiens, UniProt P02708+P07510+P11230+Q07001); test: Agonist activity at human alpha1beta1gammadelta nAChR expressed in human TE671/RD cells assessed as stimulation of 86Rb+ efflux preincubated for 10 mins by liquid scintillation counting; assay type: functional, cell-based
[7] = target: T3, Neuronal acetylcholine receptor; alpha4/beta2 (Homo sapiens, UniProt P17787+P43681); test: Agonist activity at human alpha4beta2 nAChR expressed in human SH-EP1 cells assessed as stimulation of 86Rb+ efflux preincubated for 10 mins by liquid scintillation counting; assay type: functional, cell-based
[8] = target: T3, Neuronal acetylcholine receptor; alpha4/beta2; test: Antagonist activity at human alpha4beta2 nAChR expressed in human SH-EP1 cells assessed as inhibition of 86Rb+ efflux preincubated for 10 mins by liquid scintillation counting; assay type: functional, cell-based
How it was run: (§1)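 Cells loaded with ⁸⁶Rb⁺ were pre-exposed to test drug for 10 min. Efflux was normalized to intracellular ⁸⁶Rb⁺ available at that step. Nonspecific efflux came from 100 µM mecamylamine or buffer. Inactivation IC50 was obtained by curve fit.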

[9] = target: T4, Neuronal acetylcholine receptor; alpha4/beta2 (Rattus norvegicus, UniProt P09483+P12390); test: Displacement of [3H]Epibatidine from rat alpha4beta2 nAChR; assay type: protein-complex assay
[10] = target: T1, Neuronal acetylcholine receptor; alpha3/beta4; test: Antagonist activity at human alpha3beta4 nAChR expressed in human SH-SY5Y cells assessed as inhibition of 86Rb+ efflux preincubated for 10 mins by liquid scintillation counting; assay type: functional, cell-based; how it was run: as §1
[11] = target: T4, Neuronal acetylcholine receptor; alpha4/beta2; test: Displacement of [3H]Epibatidine from alpha4beta2 nAChR in rat brain; assay type: tissue-based
[12] = target: T2, Acetylcholine receptor; alpha1/beta1/delta/gamma; test: Antagonist activity at human alpha1beta1gammadelta nAChR expressed in human TE671/RD cells assessed as inhibition of 86Rb+ efflux preincubated for 10 mins by liquid scintillation counting; assay type: functional, cell-based
How it was run: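 Cells loaded with ⁸⁶Rb⁺ were pre-exposed to test drug for 10 min. […] Efflux was normalized to intracellular ⁸⁶Rb⁺ available at that step. Nonspecific efflux came from 100 µM mecamylamine or buffer. Inactivation IC50 was obtained by curve fit.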

[13] = target: T3, Neuronal acetylcholine receptor; alpha4/beta2; test: Agonist activity at human low-sensitivity alpha4beta2 nAChR expressed in human SH-EP1 cells assessed as stimulation of 86Rb+ efflux preincubated for 10 mins by liquid scintillation counting relative to control; assay type: functional, cell-based
[14] = target: T3, Neuronal acetylcholine receptor; alpha4/beta2; test: Agonist activity at human high-sensitivity alpha4beta2 nAChR expressed in human SH-EP1 cells assessed as stimulation of 86Rb+ efflux preincubated for 10 mins by liquid scintillation counting relative to control; assay type: functional, cell-based
[15] = target: Neuronal acetylcholine receptor; alpha4/beta4 (Homo sapiens, UniProt P30926+P43681); test: Binding affinity to alpha4beta4 nAChR; assay type: protein-complex assay
[16] = target: T3, Neuronal acetylcholine receptor; alpha4/beta2; test: Antagonist activity at human alpha4beta2 nAChR expressed in human SH-EP1 cells assessed as inhibition of 86Rb+ efflux preincubated for 10 mins by liquid scintillation counting relative to control; assay type: functional, cell-based; how it was run: as §1
Mus musculus [17] = test: Antidepressant activity in BALB/cJ mouse assessed as reduction of immobility time at 5 to 30 mg/kg, ip administered 30 mins before test measured over 6 mins trial by post hoc Fisher's LSD test; assay type: functional, organism-based
Mus musculus [18] = test: Antidepressant activity in BALB/cJ mouse assessed as reduction of immobility time at 5 to 30 mg/kg, ip administered 30 mins before test measured over 6 mins trial by forced swim test; assay type: functional, organism-based
Mus musculus [19] = test: Antidepressant activity in BALB/cJ mouse assessed as reduction of immobility time at 1 to 3 mg/kg, ip administered 30 mins before test measured over 6 mins trial by forced swim test; assay type: functional, organism-based
Mus musculus [20] = test: Antidepressant activity in BALB/cJ mouse assessed as reduction of immobility time at 20 mg/kg, ip administered 30 mins before test measured over 6 mins trial by forced swim test; assay type: functional, organism-based; parameters: dose 20 mg/kg
[21] = target: T2, Acetylcholine receptor; alpha1/beta1/delta/gamma; test: Binding affinity to muscle type alpha1beta1gammadelta-nAChR; assay type: protein-complex assay, Muscle tissue
[22] = Agonist activity at ganglionic nAChR; assay type: functional

T4 sequence (P09483 whole entry): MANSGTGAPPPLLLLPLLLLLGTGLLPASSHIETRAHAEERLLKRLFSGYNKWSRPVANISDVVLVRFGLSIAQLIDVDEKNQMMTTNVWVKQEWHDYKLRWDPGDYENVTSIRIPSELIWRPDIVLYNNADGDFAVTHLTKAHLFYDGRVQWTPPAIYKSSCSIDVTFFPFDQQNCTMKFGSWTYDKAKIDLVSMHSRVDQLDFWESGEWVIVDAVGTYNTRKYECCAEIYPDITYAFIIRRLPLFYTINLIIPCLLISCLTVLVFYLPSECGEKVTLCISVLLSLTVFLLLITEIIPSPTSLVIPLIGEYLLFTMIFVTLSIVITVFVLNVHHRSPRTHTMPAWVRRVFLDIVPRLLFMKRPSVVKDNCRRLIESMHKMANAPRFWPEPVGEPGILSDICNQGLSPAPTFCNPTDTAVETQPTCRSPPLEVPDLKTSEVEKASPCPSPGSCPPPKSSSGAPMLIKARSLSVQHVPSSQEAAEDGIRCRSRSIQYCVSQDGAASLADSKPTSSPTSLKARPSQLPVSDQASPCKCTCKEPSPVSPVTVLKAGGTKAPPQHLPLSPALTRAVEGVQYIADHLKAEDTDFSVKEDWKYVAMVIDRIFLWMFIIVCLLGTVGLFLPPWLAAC
T4 sequence (P12390 whole entry): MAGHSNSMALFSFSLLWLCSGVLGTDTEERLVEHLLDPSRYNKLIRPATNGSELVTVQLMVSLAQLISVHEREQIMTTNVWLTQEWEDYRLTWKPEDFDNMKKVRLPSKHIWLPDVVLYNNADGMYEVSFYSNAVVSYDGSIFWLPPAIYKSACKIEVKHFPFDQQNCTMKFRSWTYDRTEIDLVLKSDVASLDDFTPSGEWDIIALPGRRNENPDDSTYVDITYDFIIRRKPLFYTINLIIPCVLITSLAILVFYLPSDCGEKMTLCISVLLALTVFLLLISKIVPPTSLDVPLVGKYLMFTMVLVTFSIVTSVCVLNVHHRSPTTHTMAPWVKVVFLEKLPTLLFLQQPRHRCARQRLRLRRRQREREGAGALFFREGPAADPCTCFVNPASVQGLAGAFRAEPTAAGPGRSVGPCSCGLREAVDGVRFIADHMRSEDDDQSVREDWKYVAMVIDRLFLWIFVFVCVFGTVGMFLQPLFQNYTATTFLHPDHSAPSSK
T2 sequence (P02708 whole entry): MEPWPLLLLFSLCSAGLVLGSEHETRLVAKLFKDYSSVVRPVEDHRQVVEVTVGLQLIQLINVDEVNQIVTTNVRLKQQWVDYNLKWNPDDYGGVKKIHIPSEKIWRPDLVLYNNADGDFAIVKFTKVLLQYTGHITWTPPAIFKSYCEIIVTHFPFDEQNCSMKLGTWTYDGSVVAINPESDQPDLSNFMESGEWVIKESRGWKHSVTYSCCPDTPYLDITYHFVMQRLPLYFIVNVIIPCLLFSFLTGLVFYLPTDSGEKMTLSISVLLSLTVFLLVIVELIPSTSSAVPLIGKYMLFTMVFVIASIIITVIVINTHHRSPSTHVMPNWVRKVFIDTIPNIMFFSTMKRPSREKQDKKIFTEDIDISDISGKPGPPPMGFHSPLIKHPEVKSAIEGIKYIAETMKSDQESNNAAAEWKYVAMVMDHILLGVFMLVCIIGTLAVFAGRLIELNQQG
T2 sequence (P07510 whole entry): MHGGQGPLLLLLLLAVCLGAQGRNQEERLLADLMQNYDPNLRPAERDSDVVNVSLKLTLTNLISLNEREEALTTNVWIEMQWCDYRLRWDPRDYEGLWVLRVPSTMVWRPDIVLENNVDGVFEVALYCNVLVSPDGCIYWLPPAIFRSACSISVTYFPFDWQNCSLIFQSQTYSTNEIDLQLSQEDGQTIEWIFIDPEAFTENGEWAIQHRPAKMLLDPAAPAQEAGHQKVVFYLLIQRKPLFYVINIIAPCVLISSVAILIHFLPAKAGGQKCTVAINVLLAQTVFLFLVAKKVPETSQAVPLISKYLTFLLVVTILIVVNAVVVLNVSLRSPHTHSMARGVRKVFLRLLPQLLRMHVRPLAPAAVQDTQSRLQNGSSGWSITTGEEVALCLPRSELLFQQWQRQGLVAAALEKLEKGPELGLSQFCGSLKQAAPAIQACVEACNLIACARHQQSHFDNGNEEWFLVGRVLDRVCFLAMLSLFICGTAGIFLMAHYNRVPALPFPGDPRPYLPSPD
T2 sequence (P11230 whole entry): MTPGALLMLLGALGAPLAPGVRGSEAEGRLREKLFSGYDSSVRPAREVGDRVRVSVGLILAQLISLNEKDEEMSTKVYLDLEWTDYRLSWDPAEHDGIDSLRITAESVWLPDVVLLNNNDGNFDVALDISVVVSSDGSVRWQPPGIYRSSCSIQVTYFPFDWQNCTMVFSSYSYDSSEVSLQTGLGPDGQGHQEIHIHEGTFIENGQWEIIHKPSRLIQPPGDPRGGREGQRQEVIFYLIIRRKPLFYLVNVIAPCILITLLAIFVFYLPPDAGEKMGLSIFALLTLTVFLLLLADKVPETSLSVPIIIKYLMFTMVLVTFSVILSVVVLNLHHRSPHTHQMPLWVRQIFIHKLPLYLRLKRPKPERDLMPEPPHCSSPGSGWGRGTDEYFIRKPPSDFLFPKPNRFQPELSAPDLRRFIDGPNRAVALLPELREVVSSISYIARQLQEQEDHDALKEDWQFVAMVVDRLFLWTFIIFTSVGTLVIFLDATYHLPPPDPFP
T2 sequence (Q07001 whole entry): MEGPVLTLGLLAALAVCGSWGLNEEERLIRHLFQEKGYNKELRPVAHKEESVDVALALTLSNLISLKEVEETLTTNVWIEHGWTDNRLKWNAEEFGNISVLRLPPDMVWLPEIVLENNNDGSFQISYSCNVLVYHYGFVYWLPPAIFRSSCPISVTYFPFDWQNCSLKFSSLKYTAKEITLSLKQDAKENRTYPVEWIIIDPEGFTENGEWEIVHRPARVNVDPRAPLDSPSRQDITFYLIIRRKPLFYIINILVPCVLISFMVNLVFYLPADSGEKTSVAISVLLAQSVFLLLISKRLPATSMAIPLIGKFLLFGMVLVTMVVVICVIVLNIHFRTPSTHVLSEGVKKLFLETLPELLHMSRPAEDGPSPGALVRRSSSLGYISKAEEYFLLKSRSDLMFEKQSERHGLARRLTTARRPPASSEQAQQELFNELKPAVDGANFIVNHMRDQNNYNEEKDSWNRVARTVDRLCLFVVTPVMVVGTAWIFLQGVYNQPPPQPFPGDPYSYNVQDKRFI
T3 sequence (P17787 whole entry): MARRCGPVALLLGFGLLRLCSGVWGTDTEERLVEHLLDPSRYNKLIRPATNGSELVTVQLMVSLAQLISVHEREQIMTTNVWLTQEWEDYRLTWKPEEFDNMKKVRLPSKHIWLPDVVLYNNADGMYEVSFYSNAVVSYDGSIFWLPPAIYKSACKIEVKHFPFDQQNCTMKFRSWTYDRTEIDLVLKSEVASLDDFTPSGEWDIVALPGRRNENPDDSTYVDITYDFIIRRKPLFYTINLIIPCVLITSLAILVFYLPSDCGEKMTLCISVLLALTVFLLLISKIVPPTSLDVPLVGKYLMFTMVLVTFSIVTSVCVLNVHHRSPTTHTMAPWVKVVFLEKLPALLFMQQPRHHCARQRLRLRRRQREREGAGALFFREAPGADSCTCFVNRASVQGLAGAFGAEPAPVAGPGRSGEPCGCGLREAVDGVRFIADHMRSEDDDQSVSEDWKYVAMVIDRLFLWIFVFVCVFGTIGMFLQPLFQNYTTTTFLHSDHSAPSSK
T3 sequence (P43681 whole entry): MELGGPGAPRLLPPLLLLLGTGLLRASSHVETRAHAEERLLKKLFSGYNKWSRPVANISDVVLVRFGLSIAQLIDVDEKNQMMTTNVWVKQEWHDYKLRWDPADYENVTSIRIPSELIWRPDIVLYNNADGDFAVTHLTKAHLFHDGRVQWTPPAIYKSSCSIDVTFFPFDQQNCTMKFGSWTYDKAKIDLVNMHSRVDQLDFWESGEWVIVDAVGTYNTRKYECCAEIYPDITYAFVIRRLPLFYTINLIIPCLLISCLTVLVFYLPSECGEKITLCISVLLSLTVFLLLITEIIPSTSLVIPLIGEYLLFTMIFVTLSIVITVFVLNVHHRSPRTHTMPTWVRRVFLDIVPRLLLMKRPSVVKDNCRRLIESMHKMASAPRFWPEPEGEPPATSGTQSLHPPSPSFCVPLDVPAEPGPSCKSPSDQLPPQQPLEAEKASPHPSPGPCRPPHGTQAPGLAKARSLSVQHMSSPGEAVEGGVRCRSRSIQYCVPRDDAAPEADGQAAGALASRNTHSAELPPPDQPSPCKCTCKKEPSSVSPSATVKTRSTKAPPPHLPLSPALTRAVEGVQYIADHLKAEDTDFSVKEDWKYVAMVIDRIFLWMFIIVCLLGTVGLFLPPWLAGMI
Neuronal acetylcholine receptor; alpha3/beta2, sequence (P04757 whole entry): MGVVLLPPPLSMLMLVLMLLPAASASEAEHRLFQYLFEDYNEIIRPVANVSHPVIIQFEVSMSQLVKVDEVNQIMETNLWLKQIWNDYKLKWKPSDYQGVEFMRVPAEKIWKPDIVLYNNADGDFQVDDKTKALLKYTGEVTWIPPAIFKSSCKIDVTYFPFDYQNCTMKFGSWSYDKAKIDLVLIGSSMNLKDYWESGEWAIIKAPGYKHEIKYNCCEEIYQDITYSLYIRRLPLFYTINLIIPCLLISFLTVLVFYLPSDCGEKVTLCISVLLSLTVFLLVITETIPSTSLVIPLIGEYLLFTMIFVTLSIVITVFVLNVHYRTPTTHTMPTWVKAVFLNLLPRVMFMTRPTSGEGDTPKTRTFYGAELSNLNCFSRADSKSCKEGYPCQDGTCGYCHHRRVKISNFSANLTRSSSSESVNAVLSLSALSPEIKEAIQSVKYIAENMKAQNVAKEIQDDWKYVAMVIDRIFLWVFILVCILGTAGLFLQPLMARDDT
Neuronal acetylcholine receptor; alpha3/beta2, sequence (P12390 whole entry): as the sequence (P12390 whole entry) above

Compound	EC50 [6]	IC50 [12]	other results
c1ncc(-c2cc(CCN3CCOCC3)no2)cc1OC[C@@H]1CCN1	> 1000 nM	> 1000 nM	EC50 [1]: > 1000 nM; inhibition [2]: < 50%; inhibition [3]: < 50%; inhibition [4]: < 50%; Ki [5]: 117 nM; EC50 ([7]; read-out: pEC50 (converted)): > 100 nM; EC50 ([7]; sh-ep1, read-out: EC50): > 100 nM; IC50 [8]: > 100 nM; Ki [9]: 11 nM; IC50 [10]: > 1000 nM; Ki [11]: 26.3 nM
c1cnc2cc3c(cc2n1)[C@@H]1CNC[C@H]3C1 [VARENICLINE]	> 1000 nM	–	Efficacy [13]: 34%; Efficacy [14]: 106%; Ki [15]: 110 nM; Imax [16]: 83%
O=C(Nc1ccccc1)OCCc1cc(-c2cncc(OC[C@@H]3CCCN3)c2)on1	> 1000 nM	> 1000 nM	–
CN1CCC[C@H]1c1cccnc1 [NICOTINE]	> 1000 nM	–	–
O=C(Nc1ccccc1)OCCc1cc(-c2cncc(OC[C@@H]3CCN3)c2)on1	> 1000 nM	> 1000 nM	–
CCc1cc(-c2cncc(OC[C@@H]3CCN3)c2)on1	> 1000 nM	> 1000 nM	Activity (Mus musculus [17]): Active; Activity (Mus musculus [18]): Active; Activity (Mus musculus [19]): Active
FCCCc1cc(-c2cncc(OC[C@@H]3CCN3)c2)on1	> 1000 nM	> 1000 nM	Activity (Mus musculus [17]): Active; Activity (Mus musculus [18]): Active
COCCc1cc(-c2cncc(OC[C@@H]3CCN3)c2)on1	> 1000 nM	> 1000 nM	–
OCCc1cc(-c2cncc(OC[C@H]3NC[C@@H]4C[C@@H]43)c2)on1	> 1000 nM	> 1000 nM	–
FC(F)(F)CCc1cc(-c2cncc(OC[C@@H]3CCN3)c2)on1	> 1000 nM	> 1000 nM	–
OCCc1cc(-c2cncc(OC[C@@H]3CCCN3)c2)on1	> 1000 nM	> 1000 nM	–
CN[C@H]1CC[C@@H](c2ccc(Cl)c(Cl)c2)c2ccccc21	–	–	Activity (Mus musculus [20]): Active
c1cncc(OC[C@@H]2CCN2)c1	–	–	Ki [21]: 314 nM; EC50 [22]: 800 nM
CCNC(=O)OCCc1cc(-c2cncc(OC[C@@H]3CCCN3)c2)on1	> 1000 nM	> 1000 nM	–
FC(F)CCc1cc(-c2cncc(OC[C@@H]3CCN3)c2)on1	> 1000 nM	> 1000 nM	Activity (Mus musculus [17]): Active; Activity (Mus musculus [18]): Active
OCCc1cc(-c2cncc(OC[C@@H]3CCN3)c2)on1	> 1000 nM	> 1000 nM	–
CN1CCC[C@H]1COc1cncc(-c2cc(CCO)no2)c1	> 1000 nM	> 1000 nM	–
c1ncc(-c2cc(CCN3CCOCC3)no2)cc1OC[C@@H]1CCCN1	> 1000 nM	> 1000 nM	EC50 [1]: > 1000 nM; inhibition [2]: < 50%; inhibition [3]: < 50%; inhibition [4]: < 50%; Ki [5]: 575 nM; EC50 ([7]; read-out: pEC50 (converted)): > 100 nM; EC50 ([7]; sh-ep1, read-out: EC50): > 100 nM; IC50 [8]: > 100 nM; Ki [9]: 32 nM; IC50 [10]: > 1000 nM; Ki [11]: 132 nM
OCCCc1cc(-c2cncc(OC[C@@H]3CCCN3)c2)on1	> 1000 nM	> 1000 nM	–
CCNC(=O)OCCc1cc(-c2cncc(OC[C@@H]3CCN3)c2)on1	> 1000 nM	> 1000 nM	–
CCc1cc(-c2cncc(OC[C@H]3NC[C@@H]4C[C@@H]43)c2)on1	> 1000 nM	> 1000 nM	–
